Our source for the MIC and IC50 values is ChEMBL document CHEMBL4152223 (Eur J Med Chem, 2018).

≈ marks a conversion by molar mass, not a printed value.

Usually MIC stands for the smallest concentration in the dilution series that meets the test's criterion for growth inhibition. The IC50 is the midpoint of a concentration-inhibition curve.

In assay [1] the test system is Mycobacterium tuberculosis. The assay can be described thus: Antimycobacterial activity against Mycobacterium tuberculosis H37Rv after 14 days. The settings on record: 336 h. The assay is classed as functional.
Assay [2] has as its system Mycobacterium tuberculosis. Description: Antimycobacterial activity against Mycobacterium tuberculosis H37Rv after 21 days. The settings on record: 504 h. In kind it is functional.
Assay [3] concerns Mycobacterium avium. The assay can be described thus: Antimycobacterial activity against INH/RIF/OFX resistant Mycobacterium avium 330/88 after 14 days. In kind it is functional. Particulars: 330/88, 336 h.
The subject of assay [4] is Mycobacterium avium. The assay can be described thus: Antimycobacterial activity against INH/RIF/OFX resistant Mycobacterium avium 330/88 after 21 days. In kind it is functional. The settings on record: 330/88, 504 h.
Assay [5] concerns Mycobacterium kansasii. Description: Antimycobacterial activity against Mycobacterium kansasii 235/80 after 7 days. The assay is classed as functional. The settings on record: 235/80, 168 h.
Assay [6] relates to Mycobacterium kansasii. The assay can be described thus: Antimycobacterial activity against Mycobacterium kansasii 235/80 after 14 days. Particulars: 235/80, 336 h. The assay is classed as functional.
The subject of assay [7] is Mycobacterium kansasii. Description: Antimycobacterial activity against Mycobacterium kansasii 235/80 after 21 days. Particulars: 235/80, 504 h. The assay is classed as functional.
Assay [8] has as its system Mycobacterium kansasii. The assay can be described thus: Antimycobacterial activity against Mycobacterium kansasii 6509/96 after 7 days. The settings on record: 6509/96, 168 h. The assay is classed as functional.
Assay [9] relates to Mycobacterium kansasii. Description: Antimycobacterial activity against Mycobacterium kansasii 6509/96 after 14 days. In kind it is functional. Particulars: 6509/96, 336 h.
In assay [10] the test system is Mycobacterium kansasii. Description: Antimycobacterial activity against Mycobacterium kansasii 6509/96 after 21 days. Particulars: 6509/96, 504 h. The assay is classed as functional.
The test system of a further assay is HepG2. The assay can be described thus: Cytotoxicity against human HepG2 cells assessed as reduction in cell viability by MTS assay. The assay is classed as cell-based. Summed up: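 HepG2 human hepatocellular carcinoma cells (passage 2-4) were cultured in Eagle's MEM with 10% FBS, 1% L-glutamine and non-essential amino acids. Compounds were dissolved in DMSO and tested in triplicate at eight concentrations. Viability was read by colorimetric MTS tetrazolium reduction. Controls were 100% viability and 0% viability (10% DMSO). IC50 is the concentration reducing viability to 50% of control.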
On the technique in general: Formazan colour is commonly taken as a measure of viable cells.

With `CCCCCCCCCCCCCCCCNC(=O)NNC(=O)c1ccncc1`, the MIC in assay [1] stood at 32 µM (≈ 12.9 µg/mL); in [2], 62.5 µM (≈ 25.3 µg/mL); with Mycobacterium avium [3], 125 µM (≈ 50.6 µg/mL); with Mycobacterium avium [4], 125 µM (≈ 50.6 µg/mL); in the assay on Mycobacterium kansasii [5] it was 32 µM (≈ 12.9 µg/mL); with Mycobacterium kansasii [6] it was 62.5 µM (≈ 25.3 µg/mL). Besides, the minimal inhibitory concentration (MIC) against Mycobacterium kansasii [7] is 62.5 µM (≈ 25.3 µg/mL); with Mycobacterium kansasii [8], 32 µM (≈ 12.9 µg/mL); against Mycobacterium kansasii [9], 62.5 µM (≈ 25.3 µg/mL); against Mycobacterium kansasii [10] it was 62.5 µM (≈ 25.3 µg/mL). In addition, in the assay with HepG2, the IC50 was greater than 50 µM.
On to `CCCCCCCCNc1nnc(-c2ccncc2)o1`, for which the MIC is 62.5 µM (≈ 17.1 µg/mL) in [1]; 62.5 µM (≈ 17.1 µg/mL) in assay [2]; 62.5 µM (≈ 17.1 µg/mL) in the assay with Mycobacterium avium [3]; 125 µM (≈ 34.3 µg/mL) against Mycobacterium avium [4]; 62.5 µM (≈ 17.1 µg/mL) against Mycobacterium kansasii [5]; 125 µM (≈ 34.3 µg/mL) in the assay on Mycobacterium kansasii [6]. Moreover, the MIC in the assay on Mycobacterium kansasii [7] worked out at 125 µM (≈ 34.3 µg/mL); in the assay on Mycobacterium kansasii [8] it was 62.5 µM (≈ 17.1 µg/mL); in the assay on Mycobacterium kansasii [9] it was 125 µM (≈ 34.3 µg/mL); against Mycobacterium kansasii [10] it was 125 µM (≈ 34.3 µg/mL).
In the case of `CCCCCCCCNC(=O)NNC(=O)c1ccncc1`, the minimal inhibitory concentration (MIC) in assay [1] was 62.5 µM (≈ 18.3 µg/mL); in [2], 125 µM (≈ 36.5 µg/mL); with Mycobacterium avium [3], 250 µM (≈ 73.1 µg/mL); in the assay on Mycobacterium avium [4] it was 250 µM (≈ 73.1 µg/mL); in the assay on Mycobacterium kansasii [5], 32 µM (≈ 9.36 µg/mL); in the assay with Mycobacterium kansasii [6] it was 62.5 µM (≈ 18.3 µg/mL). For the same compound, the MIC in the assay with Mycobacterium kansasii [7] came to 125 µM (≈ 36.5 µg/mL); in the assay on Mycobacterium kansasii [8], 62.5 µM (≈ 18.3 µg/mL); in the assay with Mycobacterium kansasii [9], 125 µM (≈ 36.5 µg/mL); with Mycobacterium kansasii [10] it was 250 µM (≈ 73.1 µg/mL). Moreover, in the assay on HepG2, the IC50 is greater than 500 µM.
On to `CCCCCCCCCCCCNC(=O)NNC(=O)c1ccncc1`, for which the MIC in assay [1] is 32 µM (≈ 11.2 µg/mL); in [2] it was 32 µM (≈ 11.2 µg/mL); in the assay with Mycobacterium avium [3] it was 32 µM (≈ 11.2 µg/mL); against Mycobacterium avium [4], 62.5 µM (≈ 21.8 µg/mL); in the assay with Mycobacterium kansasii [5], 32 µM (≈ 11.2 µg/mL); against Mycobacterium kansasii [6], 62.5 µM (≈ 21.8 µg/mL). Besides, the MIC with Mycobacterium kansasii [7] stood at 125 µM (≈ 43.6 µg/mL); against Mycobacterium kansasii [8], 62.5 µM (≈ 21.8 µg/mL); against Mycobacterium kansasii [9], 62.5 µM (≈ 21.8 µg/mL); against Mycobacterium kansasii [10], 62.5 µM (≈ 21.8 µg/mL). Further, the half-maximal inhibitory concentration (IC50) in the assay on HepG2 is greater than 50 µM.
As to `CCCCCCCNc1nnc(-c2ccncc2)o1`, the MIC in [1] stood at 125 µM (≈ 32.5 µg/mL); in [2], 125 µM (≈ 32.5 µg/mL); against Mycobacterium avium [3], 500 µM (≈ 130 µg/mL); in the assay on Mycobacterium avium [4], 500 µM (≈ 130 µg/mL); in the assay on Mycobacterium kansasii [5] it was 250 µM (≈ 65.1 µg/mL); against Mycobacterium kansasii [6], 500 µM (≈ 130 µg/mL). Also, the MIC with Mycobacterium kansasii [7] came out at 500 µM (≈ 130 µg/mL); against Mycobacterium kansasii [8], 250 µM (≈ 65.1 µg/mL); in the assay with Mycobacterium kansasii [9], 500 µM (≈ 130 µg/mL); against Mycobacterium kansasii [10] it was 500 µM (≈ 130 µg/mL).
Turning to `CCCCNc1nnc(-c2ccncc2)o1`, the MIC in [1] is 250 µM (≈ 54.6 µg/mL); in [2] it was 500 µM (≈ 109 µg/mL); in the assay with Mycobacterium avium [3] it was greater than 1000 µM; in the assay on Mycobacterium avium [4] it was greater than 1000 µM; with Mycobacterium kansasii [5] it was 500 µM (≈ 109 µg/mL); in the assay on Mycobacterium kansasii [6], 1000 µM (≈ 218 µg/mL). Besides, the MIC against Mycobacterium kansasii [7], against Mycobacterium kansasii [8], in the assay with Mycobacterium kansasii [9] and in the assay with Mycobacterium kansasii [10] was 1000 µM (≈ 218 µg/mL) each time.
`CCCCCCCCCCCCCCNc1nnc(-c2ccncc2)o1`: the MIC (in assay [1]; in [2]; against Mycobacterium avium [3]; in the assay on Mycobacterium avium [4]; with Mycobacterium kansasii [5]; against Mycobacterium kansasii [6]) was 250 µM (≈ 89.6 µg/mL) in each case. The MIC against Mycobacterium kansasii [7], with Mycobacterium kansasii [8], against Mycobacterium kansasii [9] and in the assay on Mycobacterium kansasii [10] was 250 µM (≈ 89.6 µg/mL) throughout.
Turning to `CCCCCCCCCCNC(=O)NNC(=O)c1ccncc1`, the MIC is 16 µM (≈ 5.13 µg/mL) in [1]; 32 µM (≈ 10.3 µg/mL) in assay [2]; 500 µM (≈ 160 µg/mL) in the assay on Mycobacterium avium [3]; 500 µM (≈ 160 µg/mL) against Mycobacterium avium [4]; 32 µM (≈ 10.3 µg/mL) in the assay with Mycobacterium kansasii [5]; 62.5 µM (≈ 20 µg/mL) against Mycobacterium kansasii [6]. In addition, the MIC against Mycobacterium kansasii [7] is 125 µM (≈ 40.1 µg/mL); against Mycobacterium kansasii [8], 125 µM (≈ 40.1 µg/mL); against Mycobacterium kansasii [9], 250 µM (≈ 80.1 µg/mL); against Mycobacterium kansasii [10] it was 250 µM (≈ 80.1 µg/mL). The IC50 with HepG2 was greater than 250 µM.
Regarding `CCCCCCCCCCCCCCCCNc1nnc(-c2ccncc2)o1`, the MIC is 250 µM (≈ 96.6 µg/mL) in assay [1]; 250 µM (≈ 96.6 µg/mL) in assay [2]; 250 µM (≈ 96.6 µg/mL) in the assay with Mycobacterium avium [3]; 250 µM (≈ 96.6 µg/mL) against Mycobacterium avium [4]; 250 µM (≈ 96.6 µg/mL) in the assay with Mycobacterium kansasii [5]; 500 µM (≈ 193 µg/mL) in the assay with Mycobacterium kansasii [6]. Also, the MIC against Mycobacterium kansasii [7] came out at 500 µM (≈ 193 µg/mL); against Mycobacterium kansasii [8] it was 250 µM (≈ 96.6 µg/mL); against Mycobacterium kansasii [9] it was 500 µM (≈ 193 µg/mL); in the assay on Mycobacterium kansasii [10], 500 µM (≈ 193 µg/mL).
As for `CCCCCCCCCNC(=O)NNC(=O)c1ccncc1`, the MIC amounted to 62.5 µM (≈ 19.2 µg/mL) in assay [1]; 125 µM (≈ 38.3 µg/mL) in assay [2]; 250 µM (≈ 76.6 µg/mL) against Mycobacterium avium [3]; 250 µM (≈ 76.6 µg/mL) against Mycobacterium avium [4]; 32 µM (≈ 9.81 µg/mL) against Mycobacterium kansasii [5]; 62.5 µM (≈ 19.2 µg/mL) in the assay on Mycobacterium kansasii [6]. In addition, the MIC against Mycobacterium kansasii [7] was found to be 125 µM (≈ 38.3 µg/mL); with Mycobacterium kansasii [8], 62.5 µM (≈ 19.2 µg/mL); against Mycobacterium kansasii [9] it was 125 µM (≈ 38.3 µg/mL); against Mycobacterium kansasii [10] it was 125 µM (≈ 38.3 µg/mL). In addition, in the assay with HepG2, the IC50 is greater than 250 µM.
